Experimental data: publication PMC7115506 (European Journal of Medicinal Chemistry, 2018)

Legend:
[1] = tested on: human leukemia K562 cells; experiment: MTT cytotoxic activity assay, K562; assay type: cell-based; details: for enhancement of potency compared to that of 2d: ratio to 2d, K562; for IC50: read-out: IC50 K562, MTT, 48 h
How it was run: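 K562 cells at 5 × 10^4 cells/ml were plated for 2 h, then exposed to test compound at 10–100,000 nM for 48 h. MTT (5 mg/mL stock) was added for a further 4 h and read on a plate reader. DMSO-treated controls were set as 100% viability. IC50 came from nonlinear regression over three independent assays.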

liver cancer HepG2 cells = experiment: MTT cytotoxic activity assay, HepG2; assay type: cell-based, human; details: read-out: IC50 HepG2
HUVEC cells = experiment: Tube forming assay on Matrigel; assay type: cell-based, human; details: 10 nM, 30 nM, 100 nM; 12 h
HepG2 cells [2] = experiment: Transwell assay; assay type: cell-based, human; details: 10 nM, 30 nM, 100 nM; 24 h
K562 cells [3] = experiment: Morphological changes by microscopy; assay type: cell-based, human; details: 30 nM
How it was run: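 K562 cells were kept in RPMI-1640 with 10% FBS, 2.05 mM glutamine and 1% penicillin/streptomycin at 37 °C and 5% CO2. They were exposed to test compound at 30 nM, and morphology was compared with DMSO-treated cells.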

K562 cells [4] = experiment: Flow cytometric analysis of apoptosis; assay type: cell-based, human; details: 30 nM; 48 h
How it was run: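 K562 cells (RPMI-1640, 10% FBS) were seeded in six-well plates and given DMSO or test compound at 30 or 300 nM for 0, 6, 12, 24 and 48 h. Cells were washed twice in ice-cold PBS, resuspended in binding buffer, then stained with Annexin V-FITC (10 min) and PI at 50 μg/mL (10 min) at room temperature in the dark. Flow cytometry with quadrant statistics.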

HepG2 cells [5] = experiment: Wound healing assay; assay type: cell-based, human; details: 48 h, DMSO 184.89 μm

Compound	enhancement of potency compared to that of 2d [1]	IC50 [1]	IC50 (liver cancer HepG2 cells)	further results
COc1ccc(-c2ccc3c(c2)C(=O)C(=O)N3Cc2ccccc2OC)cc1 [2o, 1-(2-methoxybenzyl)-5-(4-methoxyphenyl)indoline-2,3-dione]	8–25 folds	–	–	–
(Z)-ethyl 2-(1-(4-methoxybenzyl)-5-(4-methoxyphenyl)-2-oxoindolin-3-ylidene)acetate [5d]	–	1240 ± 540 nM	3390 ± 270 nM	–
1-(3,5-dimethylbenzyl)-5-(4-methoxyphenyl)indoline-2,3-dione [2p]	–	140 ± 30 nM	410 ± 30 nM	–
COc1ccc(CN2C(=O)C(=O)c3cc(-c4ccc(C(C)(C)C)cc4)ccc32)cc1 [compound 4e, 5-(4-(tert-butyl)phenyl)-1-(4-methoxybenzyl)indoline-2,3-dione]	–	–	–	drop of cytotoxic activity from that of 4k ([1]; ratio to 4k): 15 folds
(Z)-methyl 2-(1-(4-methoxybenzyl)-5-(4-methoxyphenyl)-2-oxoindolin-3-ylidene)acetate [5e]	–	1900 ± 140 nM	4730 ± 1240 nM	–
COc1ccc(CN2C(=O)C(=O)c3cc(-c4ccc(OC)cc4)ccc32)cc1 [compound 2m, 1-(4-methoxybenzyl)-5-(4-methoxyphenyl)indoline-2,3-dione]	8–25 folds	–	–	effect on tube formation of HUVEC cells (HUVEC cells): could inhibit the angiogenesis of HUVEC cells and have a dose-dependent inhibitory effect; effect on HepG2 cells migration (transwell) (HepG2 cells [2]): could inhibit the HepG2 cells migration and have a dose-dependent inhibitory effect; morphological change: elongated cells (G2/M arrest morphology) (K562 cells [3]; 6 h, vs DMSO-treated cells): elongated cells increased significantly; morphological change: apoptotic cells (K562 cells [3]; 24 h): apoptotic cells were clearly observed; apoptotic rate of K562 cells (K562 cells [4]): 43.4%; The distance of migration (HepG2 cells [5]; 10 nM): 162.89 μm; The distance of migration (HepG2 cells [5]; 30 nM): 135.22 μm; The distance of migration (HepG2 cells [5]; 100 nM): 96.24 μm
COc1ccc(-c2ccc3c(c2)C(=O)C(=O)N3Cc2ccc3c(c2)OCO3)cc1 [2v, 1-(benzo[d] [1, 3]dioxol-5-ylmethyl)-5-(4-methoxyphenyl)indoline-2,3-dione]	8–25 folds	–	–	–
COc1ccc(-c2ccc3c(c2)C(=O)C(=O)N3Cc2ccc(OC)c(OC)c2)cc1 [2q, 1-(3,4-dimethoxybenzyl)-5-(4-methoxyphenyl)indoline-2,3-dione]	8–25 folds	–	–	–
1-(4-methoxybenzyl)-5-(thiophen-3-yl)indoline-2,3-dione [compound 4r]	–	80 ± 40 nM	3670 ± 1400 nM	–
